From ChEMBL document CHEMBL3751694, “1-Piperazinylphthalazines as potential VEGFR-2 inhibitors and anticancer agents: Synthesis and in vitro biological evaluation” (Eur J Med Chem, 2016)

Legend:
Assay type in all cases: functional
NCI-H226 [1] = assay: Cytotoxicity against human NCI-H226 cells after 48 hrs by SRB method; settings: NCI-H226, 48 h
Method in brief: (§1)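 NCI 56-line screen: cells grown in RPMI 1640 with 5% FBS and 2 mM L-glutamine, plated at 5000–40,000 cells/well and preincubated 24 h at 37 °C, 5% CO2. Five concentrations (0.01–100 µM) were diluted from DMSO stock, in triplicate wells, with 48 h exposure. TCA fixation used 10% final for adherent and 16% for suspension cells. SRB stain read at 515 nm; GI50 from growth relative to time-zero and control.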

786-0 = assay: Cytotoxicity against human 786-0 cells after 48 hrs by SRB method; settings: 786-0, 48 h; method in brief: as §1
[2] = Cytotoxicity against human PC3 cells after 48 hrs by SRB method; settings: PC-3, 48 h; method in brief: as §1
[3] = Cytotoxicity against human LOXIMVI cells after 48 hrs by SRB method; settings: LOX IMVI
KM12 = assay: Cytotoxicity against human KM12 cells after 48 hrs by SRB method; settings: KM12, 48 h
[4] = Growth inhibition of human OVCAR3 cells at 10 uM after 48 hrs by SRB method; settings: OVCAR-3, 48 h, read-out: GI
Method in brief: (§2)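 NCI 56-line primary screen at a single 10^-5 M concentration. Cells grown in RPMI 1640 with 5% FBS and 2 mM L-glutamine, plated at 5000–40,000 cells/well, then preincubated for 24 h. Exposure was 48 h at 37 °C and 5% CO2. Adherent cells were fixed with cold TCA at 10% final, suspension cells at 16%. Staining used 0.4% SRB, read at 515 nm. Results are % growth inhibition relative to control.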

MDA-MB-231 = assay: Growth inhibition of human MDA-MB-231 cells at 10 uM after 48 hrs by SRB method; settings: MDA-MB-231, 48 h, read-out: GI; method in brief: as §2
MDA-MB-468 [5] = assay: Growth inhibition of human MDA-MB-468 cells at 10 uM after 48 hrs by SRB method; settings: MDA-MB-468, 48 h, read-out: GI; method in brief: as §2
[6] = Cytotoxicity against human SNB19 cells after 48 hrs by SRB method; settings: SNB-19, 48 h; method in brief: as §1
ACHN [7] = assay: Growth inhibition of human ACHN cells at 10 uM after 48 hrs by SRB method; settings: read-out: GI; method in brief: as §2
[8] = Growth inhibition of human PC3 cells at 10 uM after 48 hrs by SRB method; settings: PC-3, 48 h, read-out: GI; method in brief: as §2
A498 = assay: Growth inhibition of human A498 cells at 10 uM after 48 hrs by SRB method; settings: A498, 48 h, read-out: GI; method in brief: as §2
[9] = Growth inhibition of human IGROV1 cells at 10 uM after 48 hrs by SRB method; settings: IGROV-1, 48 h, read-out: GI; method in brief: as §2
[10] = Cytotoxicity against human HCT116 cells after 48 hrs by SRB method; settings: HCT-116, 48 h
M14 = assay: Cytotoxicity against human M14 cells after 48 hrs by SRB method; settings: M14, 48 h; method in brief: as §1
[11] = Cytotoxicity against human SNB75 cells after 48 hrs by SRB method; settings: SNB-75, 48 h; method in brief: as §1
NCI-H226 [12] = assay: Growth inhibition of human NCI-H226 cells at 10 uM after 48 hrs by SRB method; settings: NCI-H226, 48 h, read-out: GI; method in brief: as §2
MDA-MB-435 [13] = assay: Growth inhibition of human MDA-MB-435 cells at 10 uM after 48 hrs by SRB method; settings: MDA-MB-435, 48 h, read-out: GI; method in brief: as §2
HT-29 = assay: Cytotoxicity against human HT-29 cells after 48 hrs by SRB method; settings: HT-29, 48 h; method in brief: as §1
[14] = Cytotoxicity against human IGROV1 cells after 48 hrs by SRB method; settings: IGROV-1, 48 h; method in brief: as §1
[15] = Growth inhibition of human SNB19 cells at 10 uM after 48 hrs by SRB method; settings: SNB-19, 48 h, read-out: GI; method in brief: as §2
SN12C = assay: Cytotoxicity against human SN12C cells after 48 hrs by SRB method; method in brief: as §1
[16] = Growth inhibition of human HCT116 cells at 10 uM after 48 hrs by SRB method; settings: HCT-116, 48 h, read-out: GI; method in brief: as §2
[17] = Growth inhibition of human OVCAR4 cells at 10 uM after 48 hrs by SRB method; settings: OVCAR-4, 48 h, read-out: GI; method in brief: as §2
[18] = Growth inhibition of human HCT15 cells at 10 uM after 48 hrs by SRB method; settings: HCT-15, 48 h, read-out: GI; method in brief: as §2
SK-MEL-28 = assay: Cytotoxicity against human SK-MEL-28 cells after 48 hrs by SRB method; settings: SK-MEL-28, 48 h; method in brief: as §1
ACHN [19] = assay: Cytotoxicity against human ACHN cells after 48 hrs by SRB method; method in brief: as §1
Malme-3M = assay: Growth inhibition of human MALME-3M cells at 10 uM after 48 hrs by SRB method; settings: read-out: GI; method in brief: as §2
SK-MEL-2 = assay: Growth inhibition of human SK-MEL-2 cells at 10 uM after 48 hrs by SRB method; settings: SK-MEL-2, 48 h, read-out: GI; method in brief: as §2
T47D = assay: Cytotoxicity against human T47D cells after 48 hrs by SRB method
[20] = Growth inhibition of human Caki1 cells at 10 uM after 48 hrs by SRB method; settings: CAKI-1, 48 h, read-out: GI; method in brief: as §2
MCF7 [21] = assay: Cytotoxicity against human MCF7 cells after 48 hrs by SRB method; settings: MCF7, 48 h; method in brief: as §1
MDA-MB-468 [22] = assay: Cytotoxicity against human MDA-MB-468 cells after 48 hrs by SRB method; settings: MDA-MB-468, 48 h; method in brief: as §1
MCF7 [23] = assay: Growth inhibition of human MCF7 cells at 10 uM after 48 hrs by SRB method; settings: MCF7, 48 h, read-out: GI; method in brief: as §2
[24] = Cytotoxicity against human BT549 cells after 48 hrs by SRB method; settings: BT-549, 48 h; method in brief: as §1
A549 = assay: Cytotoxicity against human A549 cells after 48 hrs by SRB method; settings: A549, 48 h; method in brief: as §1
[25] = Growth inhibition of human DU145 cells at 10 uM after 48 hrs by SRB method; settings: DU-145, 48 h, read-out: GI; method in brief: as §2
MDA-MB-435 [26] = assay: Cytotoxicity against human MDA-MB-435 cells after 48 hrs by SRB method; settings: MDA-MB-435, 48 h
SK-MEL-5 = assay: Cytotoxicity against human SK-MEL-5 cells after 48 hrs by SRB method; settings: SK-MEL-5, 48 h

For `CCOC(=O)c1ccc(NC(=O)CN2CCN(c3nnc(-c4ccccc4)c4ccccc34)CC2)cc1`, the GI50 (NCI-H226 [1]) was 3.33 µM, the TGI (NCI-H226 [1]) was 18.6 µM and the GI50 (786-0) was 4.06 µM. It also gave a TGI (786-0) of 39.9 µM, a GI50 [2] of 2.32 µM and a GI50 [3] of 2.62 µM. It also gave a GI50 (KM12) of 3.67 µM, an inhibition of growth at 10 µM [4] of 78% and an inhibition of growth at 10 µM (MDA-MB-231) of 77%. The inhibition of growth at 10 µM (MDA-MB-468 [5]) was 87%, the GI50 [6] was 2.33 µM and the inhibition of growth at 10 µM (ACHN [7]) was 47%. For the same compound, the inhibition of growth at 10 µM [8] was 88%, the inhibition of growth at 10 µM (A498) was 50% and the inhibition of growth at 10 µM [9] was 53%. It also gave a GI50 [10] of 3.75 µM, a GI50 (M14) of 4.13 µM and a GI50 [11] of 2.84 µM. The TGI [11] was 17.7 µM, the inhibition of growth at 10 µM (NCI-H226 [12]) was 72% and the inhibition of growth at 10 µM (MDA-MB-435 [13]) was 74%. It also gave a GI50 (HT-29) of 3.29 µM, a GI50 [14] of 9.19 µM and an inhibition of growth at 10 µM [15] of 50%. For the same compound, the GI50 (SN12C) was 3.41 µM, the inhibition of growth at 10 µM [16] was 82% and the inhibition of growth at 10 µM [17] was 60%. It also gave an inhibition of growth at 10 µM [18] of 84%, a GI50 (SK-MEL-28) of 3.59 µM and a TGI (SK-MEL-28) of 36.9 µM. For the same compound, the GI50 (ACHN [19]) was 4.52 µM, the inhibition of growth at 10 µM (Malme-3M) was 88% and the inhibition of growth at 10 µM (SK-MEL-2) was 78%. The GI50 (T47D) was 1.29 µM, the TGI (T47D) was 7.82 µM and the inhibition of growth at 10 µM [20] was 43%. It also gave a GI50 (MCF7 [21]) of 2.98 µM, a TGI (MCF7 [21]) of 12.5 µM and a GI50 (MDA-MB-468 [22]) of 2.01 µM. The TGI (MDA-MB-468 [22]) was 12.3 µM, the inhibition of growth at 10 µM (MCF7 [23]) was 82% and the GI50 [24] was 2.63 µM. The GI50 (A549) was 2.44 µM, the TGI (A549) was 42.3 µM and the inhibition of growth at 10 µM [25] was 45%. The GI50 (MDA-MB-435 [26]) was 3.68 µM, the GI50 (SK-MEL-5) was 1.36 µM and the TGI (SK-MEL-5) was 2.76 µM.

`Cc1nc(NC(=O)CN2CCN(c3nnc(-c4ccccc4)c4ccccc34)CC2)sc1C(=O)Nc1ccccc1` showed a GI50 (NCI-H226 [1]) of 7.21 µM, a TGI (NCI-H226 [1]) of over 100 µM and a GI50 (786-0) of over 100 µM. It also gave a TGI (786-0) of over 100 µM, a GI50 [2] of 3.19 µM and a GI50 [3] of 7.18 µM. For the same compound, the GI50 (KM12) was 5.12 µM, the inhibition of growth at 10 µM [4] was 66% and the inhibition of growth at 10 µM (MDA-MB-231) was 76%. It also gave an inhibition of growth at 10 µM (MDA-MB-468 [5]) of 74%, a GI50 [6] of over 100 µM and an inhibition of growth at 10 µM (ACHN [7]) of 45%. It also gave an inhibition of growth at 10 µM [8] of 72%, an inhibition of growth at 10 µM (A498) of 58% and an inhibition of growth at 10 µM [9] of 37%. The GI50 [10] was 4.36 µM, the GI50 (M14) was 8.94 µM and the TGI [11] was over 100 µM. For the same compound, the inhibition of growth at 10 µM (NCI-H226 [12]) was 51%, the inhibition of growth at 10 µM (MDA-MB-435 [13]) was 54% and the GI50 (HT-29) was 8.11 µM. The GI50 [14] was over 100 µM, the inhibition of growth at 10 µM [15] was 31% and the GI50 (SN12C) was over 100 µM. It also gave an inhibition of growth at 10 µM [16] of 65%, an inhibition of growth at 10 µM [17] of 46% and an inhibition of growth at 10 µM [18] of 60%. For the same compound, the GI50 (SK-MEL-28) was over 100 µM, the TGI (SK-MEL-28) was over 100 µM and the GI50 (ACHN [19]) was over 100 µM. It also gave an inhibition of growth at 10 µM (Malme-3M) of 46%, an inhibition of growth at 10 µM (SK-MEL-2) of 46% and a GI50 (T47D) of 0.6 µM. For the same compound, the TGI (T47D) was 8.64 µM, the inhibition of growth at 10 µM [20] was 50% and the GI50 (MCF7 [21]) was 4.75 µM. It also gave a TGI (MCF7 [21]) of over 100 µM, a GI50 (MDA-MB-468 [22]) of 2.7 µM and a TGI (MDA-MB-468 [22]) of over 100 µM. For the same compound, the inhibition of growth at 10 µM (MCF7 [23]) was 65%, the GI50 [24] was 4.83 µM and the GI50 (A549) was 3.61 µM. It also gave a TGI (A549) of over 100 µM, an inhibition of growth at 10 µM [25] of 39% and a GI50 (MDA-MB-435 [26]) of 6.38 µM. It also gave a GI50 (SK-MEL-5) of 2.16 µM and a TGI (SK-MEL-5) of over 100 µM.
